This note sets out measurements from publication PMC11780632 (Bioinformatics and Biology Insights, 2025).

In brackets after ≈: the same amount, converted by molar mass.

Test [1] deals with S. aureus ATCC 25923. Description: Radial diffusion assay. Type of test: cell-based, Staphylococcus aureus. The following applies: RDA, Mueller-Hinton agar, 1 × 10^6 CFU/mL, 24 hours at 37°C, done 3 times.
The test system of the next test is A. baumannii ATCC 19606. Description: MIC and MBC, micro-broth dilution. The format is cell-based. The following applies: Acinetobacter baumannii, ATCC19606, 24 h. An outline of the steps: (§1)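 Strains were grown aerobically for 24 h at 37°C. Two-fold serial dilutions of test peptide were made in 96-well plates, and an equal volume of bacterial suspension at 1 × 10⁶ CFU/mL was added. Plates were incubated for 24 h at 37°C, with gentamicin as control. MIC was taken as the lowest concentration preventing growth.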
Background: In broth dilution the organism is exposed to a series of concentrations in liquid medium.

The subject of test [2] is S. aureus ATCC 25923. In words: MIC and MBC, micro-broth dilution. Type of test: cell-based. The following applies: Staphylococcus aureus, ATCC25923, 24 h. An outline of the steps:
as §1

The next test relates to P. aeruginosa ATCC 27853. Description: MIC and MBC, micro-broth dilution. The note with it: Pseudomonas aeruginosa, ATCC27853, 24 h. Type of test: cell-based. The method in brief: as §1
For a further test, the system named is E. coli ATCC 25922. Description: MIC and MBC, micro-broth dilution. The note with it: Escherichia coli, ATCC25922, 24 h. Type of test: cell-based. An outline of the steps:
as §1

As to `CNC(C)C1CCC(N)C(OC2C(N)CC(N)C(OC3OCC(C)(O)C(NC)C3O)C2O)O1` (centres unmarked) [Gentamicin, gentamicin], in the test with S. aureus ATCC 25923 [1], the “diameter of the inhibition zone” value worked out at 26 mm. Also, the minimum inhibitory concentration (MIC) – broadly, the lowest concentration that inhibits growth of the organism – against A. baumannii ATCC 19606 was 8000 µM (≈ 3820 µg/mL); in the test on S. aureus ATCC 25923 [2], 2000 µM (≈ 955 µg/mL); against P. aeruginosa ATCC 27853 it was 4000 µM (≈ 1910 µg/mL); against E. coli ATCC 25922 it was 1000 µM (≈ 478 µg/mL).
